One data set deals with Cytochrome P450 2D6 (Homo sapiens, UniProt P10635). In words: Inhibition of CYP2D6 in human liver microsomes in presence of NADPH by LC-MS/MS method. The class given is ADME, Microsome.
Data set [1] in a line: Volume of distribution at steady state in BALB/C mouse at 10 mg/kg, po or 2 mg/kg, iv by LC-MS/MS method. The data set is classed as ADME, organism-based. Set-up: unit not given here. The note with it: in vivo, read-out: Vdss. Summed up: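 Single-dose PK: iv bolus 2 mg/kg in 5% DMSO/40% PEG400/55% saline and/or oral gavage 10 mg/kg as 0.445% microcrystalline cellulose microsuspension; BALB/C nude mice (15−20 g, N = 16 per arm) or male Sprague−Dawley rats (250 ± 20 g, N = 3). Blood at eight (po) or nine (iv) time points into sodium heparin, plasma by LC-MS/MS, noncompartmental analysis.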

Data set [2] in a line: Clearance in human liver microsomes at 1 uM incubated for 10 mins by LC-MS/MS method. The class given is ADME, Microsome. Summed up:
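Liver microsomes (human or mouse, 0.5 mg/mL) in 100 mM potassium phosphate pH 7.4 with 1 μM compound, prewarmed 10 min at 37 °C, started with NADPH (10 mM); stopped at 0, 3, 6, 9, 15, 30 min with ice-cold methanol containing tolbutamide internal standard; LC-MS/MS. Hepatic clearance (mL/min/kg) calculated from intrinsic clearance.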

The subject of data set [3] is Mus musculus. In words: AUC in BALB/C mouse at 10 mg/kg, po or 2 mg/kg, iv by LC-MS/MS method. The data set is classed as ADME, organism-based, Plasma. Conditions: in vivo. A digest of the protocol: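 Female-unspecified BALB/C nude mice (15−20 g, N = 16 per arm); iv bolus 2 mg/kg in 5% DMSO/40% PEG400/55% saline and/or oral gavage 10 mg/kg as 0.445% microcrystalline cellulose microsuspension. Blood sampled at nine (iv) or eight (po) time points into sodium heparin tubes; plasma by LC-MS/MS; noncompartmental analysis.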

In another data set the test system is SGC-7901. The class given is functional, Homo sapiens.
The subject of another data set is MGC-803. The data set is classed as functional, Homo sapiens.
The subject of data set [4] is Mus musculus. In words: Toxicity in human Bel7404 cells xenografted BALB/C mouse assessed as body weight loss at 50 mg/kg, po qd for 4 weeks. The note with it: in vivo, 672 h.
Data set [5] deals with Mus musculus. In words: Toxicity in human Bel7404 cells xenografted BALB/C mouse assessed as body weight loss at 100 mg/kg, po administered every other day for 4 weeks. The note with it: in vivo, 672 h.
In a further data set the test system is SMMC-7721. In words: Induction of apoptosis in human SMMC-7721 cells assessed as late apoptotic cell level at 5 uM incubated for 48 hrs by FITC/Annexin V staining based flow cytometry (reference value: 6.08%).
Data set [6] concerns Mus musculus. In words: Inhibition of Class 1 histone deacetylase in treatment non-responding human hepatocellular carcinoma patient tumor xenografted in BALB/C mouse assessed as induction of histone H3 acetylation at 100 mg/kg, po administered every other day for 4 weeks by immunohistochemistry. The class given is functional, organism-based. Set-up: dose 100 mg/kg. Summed up: (§1)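 Patient-derived HCC xenografts in female nude mice given 100 mpk Q2D PO (15% Kleptose, pH 4.5 tartaric buffer); single dose on last day, tumors harvested 0 to 24 h post-dose. Paraffin sections, citrate pH 6.0 antigen retrieval, anti-Ac-H3 (Lys9) 1:200 overnight 4 °C, HRP/DAB; scored 0−3 independently by two pathologists.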

Data set [7] has as its system Mus musculus. In words: Inhibition of Class 1 histone deacetylase in treatment responding human hepatocellular carcinoma patient tumor xenografted in BALB/C mouse assessed as induction of histone H3 acetylation at 100 mg/kg, po administered every other day for 4 weeks by immunohistochemistry. The class given is functional, organism-based. Set-up: dose 100 mg/kg. Summed up: as §1

The test system of a further data set is Homo sapiens. In words: Antitumor activity against treatment non-responding human hepatocellular carcinoma patient tumor xenografted in BALB/C mouse assessed as tumor growth inhibition at 100 mg/kg, po administered every other day for 4 weeks. The class given is functional, organism-based. More on the design: dose 100 mg/kg. Summed up: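 Tumor fragments (3×3×3 mm3) from HCC patients implanted subcutaneously in right flank of female BALB/c nu/nu mice (6−7 weeks). At about 200 (150−250) mm3, randomized (n = 10 per arm); Q2D PO 100 mpk in 15% Kleptose pH 4.5 tartaric buffer, about four weeks; caliper tumor volume three times weekly.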

Data set [8] has as its system Mus musculus. In words: Up-regulation of SDC2 gene expression in human hepatocellular carcinoma patient tumor xenografted in BALB/C mouse at 100 mg/kg, po administered every other day for 4 weeks by […]. The class given is functional, organism-based. Set-up: dose 100 mg/kg. A digest of the protocol:
(§2)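 Patient HCC tumor fragments (3 × 3 × 3 mm3) implanted subcutaneously in female BALB/c nu/nu mice; at ~200 (150−250) mm3 dosed orally Q2D 100 mpk in 15% Kleptose pH 4.5 tartaric buffer for about four weeks. Tumor RNA (TRIzol, DNase I) run on 22-gene qRT-PCR array, normalized to GAPDH/β-glucuronidase by ΔCt, fold change versus day 0.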

Data set [9] deals with Mus musculus. In words: Up-regulation of CDKN1A gene expression in human hepatocellular carcinoma patient tumor xenografted in BALB/C mouse at 100 mg/kg, po administered every other day for 4 weeks by […]. The data set is classed as functional, organism-based. Set-up: dose 100 mg/kg. Summed up:
as §2

Data set [10] concerns Mus musculus. In words: Up-regulation of CEBPA gene expression in human hepatocellular carcinoma patient tumor xenografted in BALB/C mouse at 100 mg/kg, po administered every other day for 4 weeks by […]. The class given is functional, organism-based. Set-up: dose 100 mg/kg. Summed up: as §2
Data set [11] has as its system Mus musculus. In words: Up-regulation of IGFBP3 gene expression in human hepatocellular carcinoma patient tumor xenografted in BALB/C mouse at 100 mg/kg, po administered every other day for 4 weeks by […]. More on the design: dose 100 mg/kg. The data set is classed as functional, organism-based. Summed up: as §2
Data set [12] has as its system Mus musculus. In words: Up-regulation of PYCARD gene expression in human hepatocellular carcinoma patient tumor xenografted in BALB/C mouse at 100 mg/kg, po administered every other day for 4 weeks by […]. More on the design: dose 100 mg/kg. The class given is functional, organism-based. Summed up:
as §2

For data set [13], the system named is Mus musculus. In words: Up-regulation of SPINT2 gene expression in human hepatocellular carcinoma patient tumor xenografted in BALB/C mouse at 100 mg/kg, po administered every other day for 4 weeks by […]. The class given is functional, organism-based. Set-up: dose 100 mg/kg. A digest of the protocol: as §2
Data set [14] concerns Mus musculus. In words: Up-regulation of CDKN2A gene expression in human hepatocellular carcinoma patient tumor xenografted in BALB/C mouse at 100 mg/kg, po administered every other day for 4 weeks by […]. The class given is functional, organism-based. More on the design: dose 100 mg/kg. A digest of the protocol:
as §2

In data set [15] the test system is Mus musculus. In words: Up-regulation of TFPI2 gene expression in human hepatocellular carcinoma patient tumor xenografted in BALB/C mouse at 100 mg/kg, po administered every other day for 4 weeks by […]. The class given is functional, organism-based. Set-up: dose 100 mg/kg. Summed up:
as §2

Data set [16] deals with Mus musculus. In words: Up-regulation of SOCS1 gene expression in human hepatocellular carcinoma patient tumor xenografted in BALB/C mouse at 100 mg/kg, po administered every other day for 4 weeks by […]. Set-up: dose 100 mg/kg. The data set is classed as functional, organism-based. A digest of the protocol: as §2
Data set [17] deals with Mus musculus. In words: Up-regulation of FN1 gene expression in human hepatocellular carcinoma patient tumor xenografted in BALB/C mouse at 100 mg/kg, po administered every other day for 4 weeks by […]. The data set is classed as functional, organism-based. More on the design: dose 100 mg/kg. Summed up:
as §2

Data set [18] concerns Mus musculus. In words: Inhibition of Class 1 histone deacetylase in human Bel7404 cells xenografted BALB/C mouse assessed as induction of histone H3 acetylation at 100 mg/kg, po administered every other day for 4 weeks by Western blot method. Conditions: Bel-7404.

Activity calls are given as the source filed them. The calls are words filed in the database; no cut-off is given here.

This is an account of results in ChEMBL document CHEMBL2177000, “Pharmacokinetic optimization of class-selective histone deacetylase inhibitors and identification of associated candidate predictive biomarkers of hepatocellular carcinoma tumor response” (J Med Chem, 2012).

Chain of Cytochrome P450 2D6 (P10635 whole entry): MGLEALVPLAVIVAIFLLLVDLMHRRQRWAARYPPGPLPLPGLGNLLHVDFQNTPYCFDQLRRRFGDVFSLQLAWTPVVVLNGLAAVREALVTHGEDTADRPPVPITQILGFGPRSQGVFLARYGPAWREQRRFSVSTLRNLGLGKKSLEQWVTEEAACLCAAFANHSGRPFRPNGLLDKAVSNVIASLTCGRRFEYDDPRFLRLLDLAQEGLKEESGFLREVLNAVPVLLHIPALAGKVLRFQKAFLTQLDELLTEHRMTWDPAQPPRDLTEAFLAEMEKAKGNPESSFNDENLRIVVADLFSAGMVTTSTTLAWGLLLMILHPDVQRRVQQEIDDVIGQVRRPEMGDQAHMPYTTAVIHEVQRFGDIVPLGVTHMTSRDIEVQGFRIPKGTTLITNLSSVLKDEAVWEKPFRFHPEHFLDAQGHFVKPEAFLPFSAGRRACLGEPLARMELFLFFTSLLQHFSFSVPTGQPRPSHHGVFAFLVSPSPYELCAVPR

For the compound `CN1C[C@H](C(=O)Nc2ccc(Cl)cc2)[C@@H](c2ccc(/C=C/C(=O)Nc3ccccc3N)cc2F)C1` (racemic), the half-maximal inhibitory concentration (IC50) at Cytochrome P450 2D6 was 9 µM. In [1], the Vd amounted to 3. The CLhep predicted at 1 µM in data set [2] is 14 mL/min/kg.
On to `CN1C[C@H](C(=O)Nc2ccc(Cl)cc2)[C@@H](c2ccc(/C=C/C(=O)Nc3ccccc3N)cc2)C1` [listing 1 of 2 here], for which the AUC in the data set with Mus musculus [3] amounted to 6316 ng·h/mL. Moreover, the GI90 in the data set with SGC-7901 worked out at 1.4 µM; with MGC-803 it was 2 µM. The values for the Activity in the data set on Mus musculus [4], in the data set with Mus musculus [5] and in the data set on SMMC-7721 were less than 10%, less than 10% and 36.17%, respectively.
On to `CN1C[C@H](C(=O)Nc2ccc(Cl)cc2)[C@@H](c2ccc(/C=C/C(=O)Nc3ccccc3N)cc2)C1` [listing 2 of 2 here], for which, in the data set with Mus musculus [6], the inhibition entry was “inactive”. For the same compound, the inhibition entry with Mus musculus [7] and with Mus musculus [18] was “Active” in each case. Besides, the TGI entry in the data set on Homo sapiens was “inactive”. Also, the result with Mus musculus [8], in the data set with Mus musculus [9], in the data set on Mus musculus [10], with Mus musculus [11], in the data set with Mus musculus [16] and in the data set with Mus musculus [17] was Active. The outcome in the data set on Mus musculus [12], with Mus musculus [13], in the data set on Mus musculus [14] and in the data set with Mus musculus [15] was inactive.
